According to article PMC2813889 (Toxicon : official journal of the International Society on …, 2009):
Like-named read-outs stand apart in the source and are kept apart here.

Legend:
[1] = molecular target: protein phosphatase 2A (PP2A) (Homo sapiens, UniProt P67775); assay: Protein phosphatase 2A inhibition assay; type: biochemical
Procedure, shortened: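 Colorimetric PP2A inhibition after a published method. Samples incubated 1 h at room temperature and read at 405 nm. A standard curve of the parent toxin was prepared identically to the samples. Isolated metabolite concentrations were set by LC-MS against a single-point calibration (10 μL of 6.2 μM parent toxin, 50 ng). IC50 taken from activity versus log concentration curves.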

[2] = system: CYP1A1, 1A2, 2C8, 2C9, 2C19, 2D6, 2E1; assay: Incubation of OA with the seven other recombinant P450s; type: in vitro ADME, human; conditions: same incubation conditions, limit of detection 0.1 ng OA
[3] = Incubation of OA with pooled human liver microsomes; type: in vitro ADME; conditions: 5 mg mL^-1 protein, 5 μM OA, 37 °C, 30 min
various liver cell lines = conditions: depending on cell line; ref Souid-Mensi, et al., 2008; cited from earlier work
CYP3A5 = CYP3A5 (Homo sapiens, UniProt P20815); assay: Incubation of OA with recombinant CYP3A5; type: in vitro ADME; conditions: CYP 3A5 reaction, after 6 hrs of incubation
Chain of CYP3A5 (P20815 whole entry): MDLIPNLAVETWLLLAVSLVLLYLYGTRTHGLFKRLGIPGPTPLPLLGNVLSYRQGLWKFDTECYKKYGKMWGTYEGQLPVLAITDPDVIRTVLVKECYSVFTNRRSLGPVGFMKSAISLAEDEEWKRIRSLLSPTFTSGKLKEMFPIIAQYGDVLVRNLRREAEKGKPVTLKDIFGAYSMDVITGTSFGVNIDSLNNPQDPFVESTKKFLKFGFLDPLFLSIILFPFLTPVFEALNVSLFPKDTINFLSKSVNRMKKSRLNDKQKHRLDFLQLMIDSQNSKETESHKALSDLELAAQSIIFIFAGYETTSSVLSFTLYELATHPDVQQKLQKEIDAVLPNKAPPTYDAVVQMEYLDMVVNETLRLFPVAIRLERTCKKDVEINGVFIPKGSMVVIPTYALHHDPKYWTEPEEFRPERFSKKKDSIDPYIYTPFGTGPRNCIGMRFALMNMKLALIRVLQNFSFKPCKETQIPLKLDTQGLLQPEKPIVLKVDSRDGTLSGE

CYP3A4 = CYP3A4 (Homo sapiens, UniProt P08684); assay: Incubation of OA with recombinant CYP3A4 and CYP3A4 enzyme kinetics; type: in vitro ADME
Chain of CYP3A4 (P08684 whole entry): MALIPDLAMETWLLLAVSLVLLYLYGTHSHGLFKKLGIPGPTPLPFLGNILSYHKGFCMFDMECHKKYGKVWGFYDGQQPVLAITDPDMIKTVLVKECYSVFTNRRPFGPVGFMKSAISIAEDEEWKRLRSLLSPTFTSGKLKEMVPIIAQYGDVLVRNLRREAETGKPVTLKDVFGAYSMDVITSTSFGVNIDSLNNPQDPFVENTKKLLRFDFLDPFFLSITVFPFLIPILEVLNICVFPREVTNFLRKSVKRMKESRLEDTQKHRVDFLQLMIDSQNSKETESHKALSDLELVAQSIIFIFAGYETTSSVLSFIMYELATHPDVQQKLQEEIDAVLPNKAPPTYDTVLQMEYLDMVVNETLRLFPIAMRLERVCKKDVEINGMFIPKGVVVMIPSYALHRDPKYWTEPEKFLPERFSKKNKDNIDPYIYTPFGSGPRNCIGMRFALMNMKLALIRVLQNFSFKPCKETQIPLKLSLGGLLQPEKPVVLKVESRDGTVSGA

Chain of protein phosphatase 2A (PP2A) (P67775 whole entry): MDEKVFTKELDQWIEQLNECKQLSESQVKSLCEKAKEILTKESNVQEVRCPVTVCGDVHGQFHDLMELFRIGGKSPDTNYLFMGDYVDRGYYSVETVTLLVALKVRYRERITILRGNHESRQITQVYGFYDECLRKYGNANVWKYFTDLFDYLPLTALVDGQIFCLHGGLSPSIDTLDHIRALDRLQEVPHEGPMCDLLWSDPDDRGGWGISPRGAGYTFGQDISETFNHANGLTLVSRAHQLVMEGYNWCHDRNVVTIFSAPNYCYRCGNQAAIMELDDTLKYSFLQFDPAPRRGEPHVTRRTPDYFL

Compound | IC50 ([1]; read-out: IC50, inhibition of PP2A, 1 h at room temperature, read at 405 nm) [nM] | metabolism of OA by the seven other P450s [2] | metabolite formation in pooled human liver microsomes [3] | LD50 for OA with various liver cell lines (various liver cell lines) [nM] | overall yield of all four metabolites (CYP3A5) [%] | overall yield of all four metabolites (CYP3A4; CYP3A4 reaction, after 6 hrs of incubation) [%] | Vmax for the oxidation of OA by CYP3A4 (CYP3A4; double-reciprocal plots, OA 10 μM to 100 μM, 300 pmol 3A4) | Km (CYP3A4; human, recombinant CYP3A4) [µM] | IC50 [1] [nM]
11S-hydroxy okadaic acid [metabolite 2] | 1.34 | – | – | – | – | – | – | – | –
C=C1[C@@H](O)[C@@H]2O[C@]3(CC[C@H](/C=C/[C@@H](C)[C@@H]4CC(C)=C[C@@]5(O[C@H](C[C@@](C)(O)C(=O)O)CC[C@H]5O)O4)O3)CC[C@H]2O[C@@H]1[C@@H](O)C[C@H](C)[C@H]1O[C@@]2(CCCCO2)CC[C@H]1C [OA, Okadaic acid] | – | none of the seven other P450s metabolized OA | four metabolites, identical to those formed in CYP3A4 incubations, were produced | 10 to 100 | 6.1 | 31.3 | 7.23 nmol of metabolites nmol^-1 min^-1 | 73.4 | 0.61
